From ChEMBL document CHEMBL1135044, “Studies on the side-chain hydroxylation of ifosfamide and its bromo analogue” (Bioorg Med Chem Lett, 2002) come the findings set out here.

Data set [1] is filed under the species Mus musculus. Nature of the data set: Maximum tolerated dose against L1210 leukemia in mice. In kind it is functional. The gist of the method:
(§1)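 Sub-acute toxicity was tested in healthy, non-tumour-bearing CD2F1 females (12–16 weeks, 25–27 g), given a single ip injection or oral gavage and observed for 45 days. Mortality was pooled from 3–6 experiments, usually 4–7 dose levels, with ≥5 mice per group. Litchfield–Wilcoxon log-dose curves were fitted. LD50 (with 95% confidence limits) and LD5 (taken as MTD) were estimated graphically.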

Data set [2] can be described thus: Dose required to kill 50% of healthy, non-tumour-bearing mice (LD50). The following applies: mouse, in vivo. The gist of the method: as §1
Data set [3] can be described thus: Therapeutic index represented as LD50/ED50 was determined.
The species named for data set [4] is Mus musculus. The data set is described as follows: Effective dose that produce antitumor activity against L1210 leukemia in mice. In kind it is functional. The method in brief:
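CD2F1 mice were inoculated ip with 10^5 ascitic L1210 cells in PBS and given a single ip dose on day 3 (advanced disease), following NIH/NCI in vivo screening protocols. ILS was calculated as T/C × 100 − 100 from average survival times. ED50, the dose giving 50% ILS, was read graphically from least-squares dose–effect curves.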

Broadly, the MTD is the highest dose tested that stayed within the study's limit of toxicity. For orientation: LD50 means the dose at which mortality reaches 50%. A low value points to a more toxic substance. Usually ED50 stands for the midpoint of the dose-response relation. Read a low ED50 as greater potency. In turn, `O=P1(NCCCl)OCCCN1CCBr` (stereo not drawn) displayed an MTD in the data set filed under Mus musculus [1] of 236 mg/kg. In data set [2], this compound registered an LD50 of 320 mg/kg. In data set [3], this compound came in with a TI of 9.3 Ratio. The ED50 in the data set listed under Mus musculus [4] was 34.3 mg/kg.

`[2H]C([2H])(CCl)N[P@]1(=O)OCCCN1C([2H])([2H])CBr`: in the data set listed under Mus musculus [1], the MTD stood at 196 mg/kg. This compound returned an LD50 in data set [2] of 265 mg/kg. The compound also had a TI in data set [3] of 17.7 Ratio. The ED50 in the data set filed under Mus musculus [4] worked out at 15 mg/kg.

`[2H]C([2H])(CCl)NP1(=O)OCCCN1C([2H])([2H])CCl` (stereo not drawn): the ED50 in the data set filed under Mus musculus [4] amounted to 67.8 mg/kg.

With `O=[P@]1(NCCCl)OCCCN1CCBr`, the MTD in the data set filed under Mus musculus [1] came out at 230 mg/kg. The LD50 in data set [2] was determined as 289 mg/kg. Besides, the TI in data set [3] is on record as 13.6 Ratio. In the data set listed under Mus musculus [4], this compound yielded an ED50 of 21.3 mg/kg.

Compound `[2H]C([2H])(CCl)NP1(=O)OCCCN1C([2H])([2H])CBr` (stereo not drawn) registered an ED50 in the data set filed under Mus musculus [4] of 23.6 mg/kg.

In turn, `O=P1(NCCCl)OCCCN1CCCl` (stereo not drawn) [IFOSFAMIDE] returned an MTD in the data set listed under Mus musculus [1] of 518 mg/kg. In data set [2], this compound showed an LD50 of 687 mg/kg. This compound also gave a TI in data set [3] of 7.1 Ratio. The compound also returned an ED50 in the data set filed under Mus musculus [4] of 96.4 mg/kg.
